Assay results as given in ChEMBL document CHEMBL1135999, “Discovery of N-isoxazolyl biphenylsulfonamides as potent dual angiotensin II and endothelin A receptor antagonists” (J Med Chem, 2002).
Activity calls are given as the source filed them. The rule behind the calls is not given here.

What was measured:
[1] = target: T1, Type-1 angiotensin II receptor (Homo sapiens, UniProt P30556); assay: Compound was evaluated for inhibitory activity against human Angiotensin II receptor, type 1
T1 sequence (P30556 whole entry): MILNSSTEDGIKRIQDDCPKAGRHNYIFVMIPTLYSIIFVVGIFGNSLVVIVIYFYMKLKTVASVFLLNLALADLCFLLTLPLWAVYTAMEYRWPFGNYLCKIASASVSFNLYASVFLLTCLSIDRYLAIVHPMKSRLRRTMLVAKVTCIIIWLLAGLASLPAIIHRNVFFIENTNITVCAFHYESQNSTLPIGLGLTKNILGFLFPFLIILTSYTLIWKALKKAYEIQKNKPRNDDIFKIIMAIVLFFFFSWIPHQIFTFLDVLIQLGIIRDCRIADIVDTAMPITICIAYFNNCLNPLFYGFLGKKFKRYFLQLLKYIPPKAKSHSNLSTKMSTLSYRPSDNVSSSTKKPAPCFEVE
Procedure, shortened: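 Human recombinant AT1 receptor membranes in 50 mM Tris-HCl pH 7.4 with 10 mM MgCl2, 1 mM EDTA and 0.1% BSA. Incubated with 0.2 nM [125I]-Sar-Ile-angiotensin II and increasing compound concentrations, 60 min at 37 °C. Nonspecific binding defined with 10 µM angiotensin II. Bound and free label separated, then gamma-counted.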

[2] = target: T2, Type-1 angiotensin II receptor B (Rattus norvegicus, UniProt P29089); assay: Compound was evaluated for its binding affinity towards rat Angiotensin II receptor, type 1
T2 sequence (P29089 whole entry): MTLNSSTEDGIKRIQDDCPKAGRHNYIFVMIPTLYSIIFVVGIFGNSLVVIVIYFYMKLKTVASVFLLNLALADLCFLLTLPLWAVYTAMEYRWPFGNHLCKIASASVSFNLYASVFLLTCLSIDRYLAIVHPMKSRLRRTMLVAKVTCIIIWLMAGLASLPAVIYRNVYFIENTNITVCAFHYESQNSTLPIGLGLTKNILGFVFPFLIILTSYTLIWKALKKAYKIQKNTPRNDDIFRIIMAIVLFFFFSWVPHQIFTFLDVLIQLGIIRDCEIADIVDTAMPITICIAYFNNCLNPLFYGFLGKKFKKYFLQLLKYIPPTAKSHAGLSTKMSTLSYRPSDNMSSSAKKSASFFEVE
Procedure, shortened: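 Rat aortic smooth muscle cells grown 48 h to 90% confluency in HEPES-buffered DMEM with 10% FCS. Assayed in DMEM with 0.1% BSA and 0.01% sodium azide, using 0.2 nM [125I]-Sar-Ile-angiotensin II and increasing compound. Nonspecific binding defined with 10 µM Ang II. Incubated 2 h at room temperature with shaking, washed with cold PBS, lysed in 1% Triton X-100, gamma-counted. IC50 obtained by curve fitting.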

Rattus norvegicus [3] = assay: Compound was tested for its activity in bET-1 pressor test following intravenous administration; NE = No effect; assay type: functional, organism-based
Rattus norvegicus [4] = assay: Compound was tested for its activity in Ang II pressor test following oral administration; assay type: functional
Procedure, shortened: (§1)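 Conscious normotensive rats carrying carotid artery and jugular vein catheters. […] Compound was given by oral gavage, and rats were rechallenged with Ang II at intervals up to 240 min. Percent inhibition taken from the maximum blood pressure rise before versus after drug; n = 4 per dose.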

Rattus norvegicus [5] = assay: Compound was tested for its activity in bET-1 pressor test following oral administration; NE = No effect; assay type: functional, organism-based
Procedure, shortened: (§2)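 Conscious normotensive rats challenged iv with big ET-1 (1.0 nmol/kg). A control response was obtained after vehicle. Compound was then given orally, and bET-1 was re-injected iv at 15, 105 and 195 min after dosing. Mean blood pressure followed up to 3 h, with area over curve used as read-out; n = 4 per dose.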

Rattus norvegicus [6] = assay: (§3) Compound was tested for its activity in Ang II pressor test following intravenous administration; assay type: functional
Rattus norvegicus [7] = assay: Compound was tested for its activity in Ang II pressor test following intravenous administration; NE = No effect; assay type: functional, organism-based
Rattus norvegicus [8] = assay: Compound was tested for its activity in bET-1 pressor test following oral administration; assay type: functional; procedure, shortened: as §2
Rattus norvegicus [9] = assay: Compound was tested for its activity in Ang II pressor test following oral administration; NE = No effect; assay type: functional, organism-based; procedure, shortened: as §1
Rattus norvegicus [10] = assay: Compound was tested for its activity in bET-1 pressor test following intravenous administration; assay type: functional
Endothelin-1 receptor = target: T3, Endothelin-1 receptor (Homo sapiens, UniProt P25101); assay: Compound was evaluated for its binding affinity towards human Endothelin A receptor
T3 sequence (P25101 whole entry): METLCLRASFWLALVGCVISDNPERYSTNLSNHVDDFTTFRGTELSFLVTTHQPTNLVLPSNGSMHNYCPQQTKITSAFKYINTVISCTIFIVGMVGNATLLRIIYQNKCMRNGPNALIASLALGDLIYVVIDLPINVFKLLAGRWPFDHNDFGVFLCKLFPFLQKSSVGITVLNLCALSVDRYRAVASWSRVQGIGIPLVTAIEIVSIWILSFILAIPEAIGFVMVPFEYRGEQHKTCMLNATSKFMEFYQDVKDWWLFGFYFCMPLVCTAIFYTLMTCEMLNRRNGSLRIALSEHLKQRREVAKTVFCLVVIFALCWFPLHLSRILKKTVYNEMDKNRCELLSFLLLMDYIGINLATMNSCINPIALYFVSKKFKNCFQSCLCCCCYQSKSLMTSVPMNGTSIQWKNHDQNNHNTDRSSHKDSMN
Procedure, shortened: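 CHO-K1 cells expressing human ETA receptor, seeded 1.8×10^4 cells/well 24 h before assay. Binding run in 50 mM Tris pH 7.4 with 1% BSA and 2 µM phosphoramidon, using 0.25 nM [125I]-ET-1 and competing drug. Nonspecific binding defined with 500 nM ET-1. Incubated 4 h at 4 °C with shaking, washed, cells dissolved in 0.5 N NaOH, gamma-counted.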

[11] = Pharmacokinetic parameter Volume of distribution was determined in rat following i.v. administration of a dose of 10 (umol/kg) (mean+/-SD); assay type: ADME, organism-based; settings: in vivo, iv, read-out: Vss
Procedure, shortened: (§4)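 Male rats dosed at 10 µmol/kg, iv or po (n = 6 per route). Plasma exposure followed to give AUC0-∞, clearance, Vss, t1/2 and MRT (iv), and Cmax, Tmax, t1/2, MRT, AUC and oral bioavailability (po). Values reported as mean ± SD.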

Rattus norvegicus [12] = assay: as §3; assay type: ADME, organism-based
[13] = Pharmacokinetic parameter Plasma clearance determined after intravenous administration at a dose of 10 (umol/kg) (mean+/-SD); assay type: ADME, organism-based; procedure, shortened: as §4
[14] = Pharmacokinetic parameter Area under curve reported following peroral administration at a dose of 10 (umol/kg) (mean+/-SD); assay type: ADME; settings: po; procedure, shortened: as §4
[15] = half life was determined in rat at a dose of 10 (umol/kg) following intravenous administration (mean+/-SD); assay type: ADME, organism-based; settings: in vivo; procedure, shortened: as §4
[16] = Pharmacokinetic parameter MRT value determined in rat at a dose of 10(umol/kg) following peroral administration (mean+/-SD); assay type: ADME, organism-based; settings: in vivo, po; procedure, shortened: as §4
[17] = Pharmacokinetic parameter Area under curve reported following intravenous administration at a dose of 10 (umol/kg) (mean+/-SD); assay type: ADME; procedure, shortened: as §4
[18] = A dose of 10(umol/kg) was administered orally to rat and % bioavailability was determined; assay type: ADME, organism-based; settings: in vivo, po, read-out: Bioavailabiility; procedure, shortened: as §4
[19] = Pharmacokinetic parameter MRT value was determined in rat at a dose of 10(umol/kg) following intravenous administration (mean+/-SD); assay type: ADME, organism-based; settings: in vivo; procedure, shortened: as §4
[20] = A dose of 10(umol/kg) was administered orally to rat and Tmax value was determined (mean+/-SD); assay type: ADME, organism-based; settings: in vivo, po; procedure, shortened: as §4
[21] = A dose of 10 (umol/kg) was administered pre orally to rat and plasma concentration was reported (mean+/-SD); assay type: ADME, organism-based; set-up: dose 10 umol/kg, route oral; settings: po; procedure, shortened: as §4
[22] = half life was determined in rat at a dose of 10 (umol/kg) following peroral administration (mean+/-SD); assay type: ADME, organism-based; settings: in vivo, po; procedure, shortened: as §4

## CCCc1cc(Cn2c(CC)nc3c(C)cc(C)nc32)ccc1OC(C(=O)NS(=O)(=O)c1ccc(C(C)C)cc1)c1ccc2c(c1)OCO2 (stereo not drawn)
[1]
  IC50: 13 nM

## CCCCC1=NC2(CCCC2)C(=O)N1Cc1ccc(-c2ccccc2-c2nnn[nH]2)cc1 [IRBESARTAN]
[2]
  Ki: 0.8 nM
Rattus norvegicus [3]
  NE: inactive
Rattus norvegicus [4]
  ED50: 16 µmol/kg
Rattus norvegicus [5]
  Activity: inactive
Rattus norvegicus [6]
  ED50: 0.3 µmol/kg

## Cc1noc(NS(=O)(=O)c2ccccc2-c2ccc(-c3ncco3)cc2)c1C
Rattus norvegicus [7]
  NE: inactive
[2]
  Ki: > 10000 nM
Rattus norvegicus [8]
  ED50: 10 µmol/kg
Rattus norvegicus [9]
  NE: inactive
Rattus norvegicus [10]
  ED50: 0.9 µmol/kg

## CCCCC1=NC2(CCCC2)C(=O)N1Cc1ccc(-c2ccccc2S(=O)(=O)Nc2onc(C)c2C)cc1
[2]
  Ki: 4.7 nM
Endothelin-1 receptor
  Ki: 39 nM

## CCCCC1=NC2(CCCC2)C(=O)N1Cc1ccc(-c2ccccc2S(=O)(=O)Nc2onc(C)c2C)c(CN2CCC(C)(C)C2=O)c1 [BMS-248360]
[11]
  Vd: 1.4 L/kg
Rattus norvegicus [12]
  ED50: 1.4 µmol/kg
[13]
  clearance: 3.8 mL/min/kg
[14]
  AUC: 19 µM·h
[15]
  half-life: 5.5 h
[16]
  MRT: 5 h
Rattus norvegicus [4]
  ED50: 39 µmol/kg
Rattus norvegicus [8]
  ED50: 26 µmol/kg
[17]
  AUC: 50 µM·h
Rattus norvegicus [10]
  ED50: 2.1 µmol/kg
[18]
  bioavailability: 38%
[19]
  MRT: 6.4 h
[20]
  Tmax: 0.7 h
[21]
  Cmax: 3.1 µM
[22]
  half-life: 3 h
